# Compounds with a hit are over-represented: about 4.2% of the library has one in this group of screens.
# KCC2 mod – KCC2 (human) Cl- transport modulation | Q9H2X9 | KCC2 cells, thallium flux FluoZin-2 fluorescence | B-score of Tl+ flux slope (higher = more flux/activation; lower = inhibition) at 10 µM | actives 2.2% (n = 190,000) | AID 1456;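 active = thallium flux slope and its plate-corrected score both differing from the plate sample mean at a set confidence after two filtering rounds, in either direction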;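 note: slope of fluorescence scaled to starting intensity during 10 to 20 s after thallium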
# hERG protect – hERG (human) protection from proarrhythmic block; activation (rescue from dofetilide block), less the hit threshold, % at 10 µM; CHO-hERG, FluxOR thallium flux, dofetilide IC70 present; actives 0.51% (n = 310,000);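 active = activation above the mean of controls blocked by dofetilide plus 5 SD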;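 note: thallium influx through hERG after potassium depolarization seen as dye fluorescence rise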
# Target sequence (Q12809 whole entry, looked up): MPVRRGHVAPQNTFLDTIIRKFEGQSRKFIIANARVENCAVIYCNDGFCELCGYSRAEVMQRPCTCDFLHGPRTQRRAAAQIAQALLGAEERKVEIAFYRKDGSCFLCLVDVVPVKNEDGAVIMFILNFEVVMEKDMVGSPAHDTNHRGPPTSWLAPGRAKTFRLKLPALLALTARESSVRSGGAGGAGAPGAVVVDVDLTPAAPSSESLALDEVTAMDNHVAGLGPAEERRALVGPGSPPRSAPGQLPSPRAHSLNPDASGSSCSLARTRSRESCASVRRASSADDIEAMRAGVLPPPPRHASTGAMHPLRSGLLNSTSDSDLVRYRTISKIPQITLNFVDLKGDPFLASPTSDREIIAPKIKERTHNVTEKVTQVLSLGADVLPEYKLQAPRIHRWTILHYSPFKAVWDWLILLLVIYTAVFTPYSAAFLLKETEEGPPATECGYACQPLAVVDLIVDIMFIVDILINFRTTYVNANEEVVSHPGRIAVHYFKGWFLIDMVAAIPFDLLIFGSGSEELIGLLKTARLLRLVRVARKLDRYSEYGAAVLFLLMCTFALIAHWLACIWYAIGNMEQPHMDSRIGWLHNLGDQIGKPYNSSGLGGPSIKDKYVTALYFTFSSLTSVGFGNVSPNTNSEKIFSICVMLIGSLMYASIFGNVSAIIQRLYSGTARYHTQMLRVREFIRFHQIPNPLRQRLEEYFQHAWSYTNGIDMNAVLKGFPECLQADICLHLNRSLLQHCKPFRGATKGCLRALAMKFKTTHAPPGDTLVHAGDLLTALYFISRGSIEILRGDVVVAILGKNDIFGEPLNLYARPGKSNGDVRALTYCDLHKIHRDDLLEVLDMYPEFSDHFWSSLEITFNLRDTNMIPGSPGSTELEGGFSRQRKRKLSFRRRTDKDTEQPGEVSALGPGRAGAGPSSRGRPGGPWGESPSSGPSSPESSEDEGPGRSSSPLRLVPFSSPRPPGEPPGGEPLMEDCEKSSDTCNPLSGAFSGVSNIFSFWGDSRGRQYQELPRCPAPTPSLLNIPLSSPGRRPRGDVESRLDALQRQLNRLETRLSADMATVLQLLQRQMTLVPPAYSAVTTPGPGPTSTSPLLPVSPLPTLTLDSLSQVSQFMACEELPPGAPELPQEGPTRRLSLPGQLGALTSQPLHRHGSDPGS
# SUMO Mot1 rescue – blocks SUMOylation pathway, rescuing yeast Mot1-301 growth | S. cerevisiae Mot1-301 growth rescue, ATP luminescence, 38.5C; percent above DMSO median, 100 means doubled | growth rescue, % at 18.8 µM | actives 1% (n = 320,000) | AID 2716;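 active = every valid replicate shows activation above 250% relative to neutral control wells; inactive = the rest, any valid replicate at or below 250%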;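 note: OY570 slx delta 5 strain wells were the positive control but not used for scaling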
# KCNQ1 block – blocks the human KCNQ1 potassium channel; CHO-K1 KCNQ1, FluxOR thallium flux fluorescence; stronger effect = higher value; B-score at 10 µM; actives 1.3% (n = 310,000); AID 2642;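 active = compounds whose thallium flux B-score, printed positive for inhibition, exceeds three library SD while starting fluorescence stays within three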;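 note: channel opened by potassium depolarization with thallium stimulus after 20 min compound exposure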
# AI-2 QS mod – modulates the Vibrio harveyi AI-2 quorum sensing system. actives 0.4% (n = 300,000). activity change, % at 7.5 µM. Vibrio harveyi JMH597 AI-2 luminescence/OD600 ratio, 9 h; stronger effect = lower value; strain lacks LuxN and CqsS sensors; 0 = neutral-control median; in the data active = activity change below about -75%, passing the limit was not always enough;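 note: luminescence divided by OD600 gain over 9 h not by final OD600 alone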
# KCNQ1 pot – human KCNQ1 channel potentiation or activation; P51787; CHO-K1 KCNQ1, thallium flux FluxOR fluorescence; stronger effect = higher value; B-score at 10 µM; actives 0.35% (n = 310,000); AID 2648;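 active = fluorescence ratio B-score, a plate-corrected score, at least three library SD, with initial intensity B-score within 5 SD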
#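 Assay system: CHO-K1 cells stably expressing KCNQ1. Medium: assay buffer for compound exposure, DMSO matched across wells. Timing: 37 °C overnight plating, 90-min dark dye load, 20-min compound pretreatment. Signal: kinetic FluxOR fluorescence, 10 s baseline plus 110 s post-stimulus.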
# Yeast Mot1 SUMO – inhibits SUMO pathway, affecting Mot1-301 yeast growth. shares compounds with SUMO Mot1 rescue. AID 493004. S. cerevisiae Mot1-301 galactose growth, ATP luminescence, 24 h; -100 = growth of slx-deleted rescue strain. 2,300 tested, under 10 active. growth activity, percent, % at 42 µM;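 active = Signal drops as the depositor expects, and the fitted half-maximal dose is no more than ten times the top valid tested dose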;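 note: more negative values mean stronger growth rescue toward the control strain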
# Starred values were filed as active, the others as inactive; i = inactive; x = no result given; + = active, no number; ! = not active in a repeat; [ ] = remark or other dose.
SMILES,KCC2 mod,hERG protect,SUMO Mot1 rescue,KCNQ1 block,AI-2 QS mod,KCNQ1 pot,Yeast Mot1 SUMO
COc1cc(SC)ccc1C(=O)Nc1cc(C)c(OCC(=O)N2CCOCC2)c(C)c1,x,-7,562*,i,30,i,0
COCCNC(=O)C(c1ccc(C)o1)N(Cc1ccc(F)cc1)C(=O)Cn1nnc2ccccc21 (stereo not given),0.36,-7,-2,i,21,i,x
CN1C(C(=O)Nc2ccccn2)=C(O)c2sccc2S1(=O)=O,-0.12,-5,982*!,i,10,i,0
Cc1cc(C)nc(NC(=O)Nc2ccc(F)cc2F)n1,x,-10,6,i,13,i,x
COc1ccc(NC(=O)CCC(=O)Nc2nnc(C(F)(F)F)s2)c(OC)c1,0.88,-10,820*,i,13,i,0
Nc1ncnc2nc(SCC(=O)N3CCN(c4ccccc4)CC3)[nH]c12,-0.73,-13,+,i,15,i,0
CCOc1ccc(Cl)cc1CNc1nnnn1CC,x,-11,464*,i,22,i,1
O=C(O)c1ccc(S(=O)(=O)NCC2CCCO2)cc1 (stereo not given),x,-6,18,i,15,i,x
COc1ccccc1-c1sc2ccccc2c1-c1ccc2c(c1)OCO2,x,-6,998*,i,24,i,1
CS(=O)(=O)N1CCCC(C(=O)Nc2ccc(F)cc2F)C1 (stereo not given),-0.027,-7,+,i,-4,i,1
Cc1ccc(NC(=O)COC(=O)c2csc3c2CCC(C)C3)cc1S(=O)(=O)N1CCCCC1 (stereo not given),0.73,-11,+,i,3,i,0
O=C(COc1cnc2ccccc2n1)NCCC1=CCCCC1,-0.0053,-11,+,i,-10,i,-1
COc1cc(C)c(NC(=S)Nc2cccc(Cl)c2C)cc1OC,1.5,-11,27,i,27,i,x
Cc1ccc(-n2c(C)cc(/C=N/NC(=O)c3ccncc3)c2C)cc1C,-0.75,-15,753*,i,2,i,0
N#CCCN(C(=O)COC(=O)c1ccc(S(=O)(=O)Nc2ccccc2)cc1)c1ccccc1,-0.025,-10,+,i,19,i,0
COc1cc(C(=O)COC(=O)c2cc([N+](=O)[O-])ccc2N2CCOCC2)ccc1OC(F)F,x,-2,662*,i,x,i,-1
COc1ccccc1NC(=S)N(Cc1ccccc1)Cc1cccs1,0.77,-10,+,i,36,i,0
O=C(OCc1ccccc1)c1cccc(-c2nnn(Cc3ccccc3)n2)c1,0.88,-10,391*,i,-1,i,0
COc1ccc(C(=O)NC(=S)NNC(=O)c2ccco2)cc1,x,-15,-4,i,x,i,x
CN(CC(=O)Nc1ccc(OC(F)(F)F)cc1)C(=O)/C=C/c1cc2c(cc1[N+](=O)[O-])OCO2,x,x,-5,x,x,x,x
O=C1c2ccccc2C(=O)N1CCSc1ccccc1,x,-12,+,i,-16,i,0
COc1ccc(CCNc2oc(COc3ccccc3Cl)nc2C#N)cc1OC,-2.9,-20,-8,i,16,i,x
COc1cccc(-c2csc(N3CCN(C(=S)NCC(C)C)CC3)n2)c1,x,-6,23,i,x,i,x
COc1ccc(N(C(=O)c2ccncc2)S(=O)(=O)c2ccccc2)cc1,x,-5,38,i,11,i,x
C/C(=N\N=C(c1ccccc1)c1ccccc1)c1ccco1,-2.6,-15,576*,7*,0,i,0
SMILES,KCC2 mod,hERG protect,SUMO Mot1 rescue,KCNQ1 block,AI-2 QS mod,KCNQ1 pot,Yeast Mot1 SUMO
CC1CCCCN1C(=O)c1ccc(NC(=O)c2ccccc2Cl)cc1 (stereo not given),-0.59,-23,35,i,-18,i,x
CC(=O)N1N=C(c2ccc(C(C)(C)C)cc2)OC1(C)C,-0.0026,-11,536*,i,7,i,0
CS(=O)(=O)N1CCN(c2nc3ccccc3s2)CC1,x,-10,-6,i,8,i,x
O=C(CN1CCN(c2ccccc2F)CC1)Nc1nnc(C(F)(F)F)s1,0.6,-4,+,i,1,i,0
CN(CC(=O)Nc1cccc(F)c1)CC(=O)Nc1cccc(S(N)(=O)=O)c1,0.72,-8,740*,i,6,i,0
O=C(O)c1ccccc1C(=O)Nc1ccc(S(=O)(=O)NC2CCCCC2)cc1,0.11,-4,7,i,32,i,x
Cc1ccc(/C(N)=N/OC(=O)/C=C/c2ccccc2)cc1,-1.2,-8,840*,i,0,i,0
COC(=O)C1=C(C(=O)OC)[C@@H]2N(C)c3ccc(OC)cc3[C@@]23C[C@@H](C(=O)OC)N(C(=O)COCc2ccccc2)C3=N1,x,-5,26,i,18,i,x
O=C(O)c1ccc(CNC(=O)c2ccccc2NC(=O)c2ccc([N+](=O)[O-])cc2)cc1,0.0018,-8,713*,i,2,i,0
COc1ccc(/C=N/NC(=O)CCn2cnc3ccccc32)cc1,-0.32,-9,4,i,12,i,x
CC(C)NC(=O)CCCc1cn(C)c2ccccc12,x,1,503*,i,24,i,1
COc1cc2c(cc1CNC[C@H]1O[C@@H](n3cnc4c(N)ncnc43)[C@H](O)[C@@H]1O)OCO2,x,x,-19,x,x,x,x
COc1cccc([C@@H]2Oc3ccc(OC)cc3C(=O)[C@H]2O)c1,1.2,-10,2,i,13,i,x
COc1cc(C(=O)NCCOc2cc(C)cc(C)c2)cc(OC)c1OC,x,-3,631*,i,16,i,0
COC(=O)c1ccc(SCC(=O)N2CCC(C)CC2)c([N+](=O)[O-])c1,0.2,-10,836*,i,26,i,0
Cc1cc(OCC(=O)NCC2CCC(C(=O)O)CC2)c2c(C)c(C)c(=O)oc2c1 (stereo not given),x,-7,358*,i,1,i,1
O=C(OCc1ccc([N+](=O)[O-])cc1)c1ccc2ccccc2n1,-1.3,-12,52,i,31,i,x
